Test results published in ChEMBL document CHEMBL4145619, “Computer-Assisted Discovery of Retinoid X Receptor Modulating Natural Products and Isofunctional Mimetics” (J Med Chem, 2018).
Active and inactive are the calls of the source. No cut-off for these calls is given here.

Assays:
Type in all cases: cell-based
[1] = biological target: T1, Retinoic acid receptor beta (Homo sapiens) (UniProt P10826); assay: Transactivation of human Gal4-fused RARbeta LBD expressed in HEK293T cells at 30 uM after 12 to 14 hrs by dual-glo luciferase assay
T1 sequence (whole entry): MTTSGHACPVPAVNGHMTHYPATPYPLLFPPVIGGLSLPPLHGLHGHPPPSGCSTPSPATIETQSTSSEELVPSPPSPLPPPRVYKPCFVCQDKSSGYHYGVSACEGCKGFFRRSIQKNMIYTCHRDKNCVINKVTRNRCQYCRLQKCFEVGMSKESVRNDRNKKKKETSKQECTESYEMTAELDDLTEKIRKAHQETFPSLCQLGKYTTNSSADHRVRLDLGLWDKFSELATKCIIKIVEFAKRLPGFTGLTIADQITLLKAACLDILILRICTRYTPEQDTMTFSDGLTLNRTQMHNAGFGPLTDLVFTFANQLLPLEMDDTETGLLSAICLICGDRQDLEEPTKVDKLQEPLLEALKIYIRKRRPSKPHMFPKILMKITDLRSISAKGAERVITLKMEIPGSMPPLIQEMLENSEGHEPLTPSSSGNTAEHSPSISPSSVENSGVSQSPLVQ
Method in brief: (§1)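 Single-concentration selectivity profiling in Gal4-hybrid reporter gene assays in HEK293T cells. Each nuclear receptor construct (RAR, PPAR, LXR, FXR, CAR, VDR, PXR, RXR) was tested at 30 μM.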

[2] = biological target: T2, Peroxisome proliferator-activated receptor alpha (Homo sapiens) (UniProt Q07869); assay: Transactivation of human Gal4-fused PPARalpha LBD expressed in HEK293T cells at 30 uM after 12 to 14 hrs by dual-glo luciferase assay; method in brief: as §1
T2 sequence (whole entry): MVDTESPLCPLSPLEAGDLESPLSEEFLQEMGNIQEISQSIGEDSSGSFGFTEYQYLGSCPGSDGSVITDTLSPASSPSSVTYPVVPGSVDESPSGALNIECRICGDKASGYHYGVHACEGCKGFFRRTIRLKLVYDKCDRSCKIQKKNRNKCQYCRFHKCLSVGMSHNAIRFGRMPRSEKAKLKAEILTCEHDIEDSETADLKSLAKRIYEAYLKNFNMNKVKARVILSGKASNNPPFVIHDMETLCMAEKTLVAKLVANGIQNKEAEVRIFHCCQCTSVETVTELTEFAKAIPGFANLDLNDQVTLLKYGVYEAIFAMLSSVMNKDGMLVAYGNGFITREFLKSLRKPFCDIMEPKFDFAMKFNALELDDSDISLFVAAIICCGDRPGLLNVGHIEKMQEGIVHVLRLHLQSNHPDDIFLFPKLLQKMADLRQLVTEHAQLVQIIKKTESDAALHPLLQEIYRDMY

[3] = biological target: T3, Nuclear receptor subfamily 1 group I member 2 (Homo sapiens, UniProt O75469); assay: Transactivation of human Gal4-fused PXR LBD expressed in HEK293T cells at 30 uM after 12 to 14 hrs by dual-glo luciferase assay; method in brief: as §1
T3 sequence (O75469 whole entry): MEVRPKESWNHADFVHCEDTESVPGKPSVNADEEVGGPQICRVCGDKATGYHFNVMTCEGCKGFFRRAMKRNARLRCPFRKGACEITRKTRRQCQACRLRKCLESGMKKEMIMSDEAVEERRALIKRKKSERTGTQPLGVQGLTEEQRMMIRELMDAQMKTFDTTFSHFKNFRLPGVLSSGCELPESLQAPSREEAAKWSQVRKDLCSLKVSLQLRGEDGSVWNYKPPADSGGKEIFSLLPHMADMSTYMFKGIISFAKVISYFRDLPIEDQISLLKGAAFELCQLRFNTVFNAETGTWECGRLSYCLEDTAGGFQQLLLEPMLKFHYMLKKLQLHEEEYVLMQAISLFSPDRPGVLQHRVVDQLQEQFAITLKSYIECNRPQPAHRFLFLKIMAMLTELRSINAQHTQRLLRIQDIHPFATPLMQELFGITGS

[4] = biological target: T4, Vitamin D3 receptor (Homo sapiens) (UniProt P11473); assay: Transactivation of human Gal4-fused VDR LBD expressed in HEK293T cells at 30 uM after 12 to 14 hrs by dual-glo luciferase assay; method in brief: as §1
T4 sequence (whole entry): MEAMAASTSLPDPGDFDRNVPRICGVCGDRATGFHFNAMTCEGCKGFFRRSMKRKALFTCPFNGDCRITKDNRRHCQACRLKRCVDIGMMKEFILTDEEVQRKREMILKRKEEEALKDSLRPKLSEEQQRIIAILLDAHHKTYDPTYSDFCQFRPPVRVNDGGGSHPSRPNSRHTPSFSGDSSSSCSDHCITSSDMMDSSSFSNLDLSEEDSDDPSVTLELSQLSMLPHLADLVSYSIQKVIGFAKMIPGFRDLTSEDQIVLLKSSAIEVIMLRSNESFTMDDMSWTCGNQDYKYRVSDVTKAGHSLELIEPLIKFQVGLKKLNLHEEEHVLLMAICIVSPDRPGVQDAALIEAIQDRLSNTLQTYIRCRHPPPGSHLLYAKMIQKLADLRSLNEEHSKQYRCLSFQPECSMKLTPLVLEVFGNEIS

[5] = biological target: T5, Oxysterols receptor LXR-beta (Homo sapiens) (UniProt P55055); assay: Transactivation of human Gal4-fused LXRbeta LBD expressed in HEK293T cells at 30 uM after 12 to 14 hrs by dual-glo luciferase assay; method in brief: as §1
T5 sequence (whole entry): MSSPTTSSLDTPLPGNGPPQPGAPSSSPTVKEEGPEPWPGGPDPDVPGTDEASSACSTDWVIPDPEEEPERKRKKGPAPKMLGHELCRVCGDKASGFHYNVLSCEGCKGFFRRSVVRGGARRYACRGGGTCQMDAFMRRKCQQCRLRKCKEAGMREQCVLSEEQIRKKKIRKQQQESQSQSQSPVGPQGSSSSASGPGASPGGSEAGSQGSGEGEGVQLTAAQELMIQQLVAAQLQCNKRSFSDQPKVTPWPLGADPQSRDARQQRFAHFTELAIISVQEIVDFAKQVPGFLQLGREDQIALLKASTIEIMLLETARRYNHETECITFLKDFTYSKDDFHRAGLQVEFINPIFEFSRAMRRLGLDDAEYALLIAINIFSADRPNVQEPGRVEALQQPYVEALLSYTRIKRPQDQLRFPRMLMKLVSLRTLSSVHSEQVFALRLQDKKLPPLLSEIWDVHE

For `CC1=C2[C@H](/C=C(\C)C(=O)O)CC[C@@H](C)[C@H]2CC1` [VALERENIC ACID], the Activity [1] was “inactive”, the Activity [2] was “inactive” and the Activity [3] was “Not Active”. For the same compound, the Activity [4] was “inactive” and the Activity [5] was “inactive”.
